In ChEMBL document CHEMBL4251598, “Development of novel bis-pyrazole derivatives as antitumor agents with potent apoptosis induction effects and DNA damage” (Eur J Med Chem, 2018) one finds IC50, inhibition and Activity data, which are given here for 27 compounds.

In one assay the test system is PC-3. In words: Induction of apoptosis in human PC3 cells. It counts as functional, cell-based.
Another assay relates to HCT-116. In words: Antiproliferative activity against human HCT116 cells after 72 hrs by MTT assay. The format is functional, cell-based. The following applies: HCT-116, 72 h. In a few lines:
(§1)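 Cells in DMEM with 10% FBS, 10^4 cells/mL, adhered overnight at 37 °C, 5% CO2. Treated in triplicate with a range of concentrations for 72 h. MTT (5 mg/mL solution) added for the last 4 h, formazan dissolved in DMSO, absorbance read at 570 nm. IC50 calculated from percent inhibition. Mean ± SD of three independent experiments.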
(Formazan colour is commonly taken as a measure of viable cells.)

The next assay deals with SGC-7901. In words: Antiproliferative activity against human SGC7901 cells after 72 hrs by MTT assay. It counts as functional, cell-based. To be noted: SGC-7901, 72 h. In a few lines: as §1
For assay [1], the system named is SMMC-7721. In words: Antiproliferative activity against human SMMC7721 cells after 72 hrs by MTT assay. It counts as functional, cell-based. To be noted: SMMC-7721, 72 h. In a few lines:
as §1

Assay [2] relates to SMMC-7721. The assay can be described thus: Antiproliferative activity against human SMMC7721 cells assessed as inhibition of cell proliferation at 25 uM after 72 hrs by MTT assay relative to control. It counts as functional. The following applies: SMMC-7721, 72 h. In a few lines:
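Cells in DMEM with 10% FBS, plated at 10^4 cells/mL, adhered overnight. Treated at 25 μM for 72 h. MTT added for the last 4 h, formazan dissolved in DMSO, A570 read. Inhibition expressed as percent of untreated. Mean + SD from three separate measurements.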

The test system of assay [3] is SMMC-7721. In words: Induction of DNA double stranded breaks in human SMMC7721 cells assessed as increase in H2AX phosphorylation at S139 at 0.8 uM after 72 hrs by Western blot analysis. The format is functional, cell-based. In a few lines: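 SMMC-7721 cells treated with vehicle, compound at 0.2, 0.8 or 3.2 μM, or ADM for 72 h. Lysates immunoblotted for H2AX pS139, p-p53 (Ser15), total p53 and β-actin, with ECL detection. Signals quantified by densitometry relative to β-actin, mean ± SD of three experiments.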

The subject of assay [4] is SMMC-7721. The assay can be described thus: Induction of apoptosis in human SMMC7721 cells assessed as apoptotic cells at 3.2 uM after 72 hrs by FITC-Annexin-V/7AAD/propidium iodide staining based flow cytometry relative to control. The format is functional. In a few lines: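 SMMC-7721 cells cultured overnight, then treated in triplicate with 0.2, 0.8 or 3.2 μM, vehicle, or ADM (3.2 μM) for 72 h. Stained with annexin V and PI (methods section: APC-annexin V/7-AAD) for 15 min at room temperature. Mean ± SD of three independent experiments.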

Each structure is given as a SMILES string. Active and inactive are the calls of the source. The rule behind the calls is not given here. Where only a bound is given, the exact number is not on record here.

As to `CCOC(=O)c1cc(-c2ccccc2)nn1Cc1ccc(Cl)nc1`, in the assay on PC-3, the midpoint of inhibition, the IC50, lay at 15.2 µM.
In the case of `Cc1nn(C)c(Oc2ccc(F)cc2)c1/C=N\OCc1c(Cl)c(-c2ccc(F)cc2)nn1C`, the IC50 with HCT-116 is 8.02 µM; with SGC-7901, 7.08 µM; with SMMC-7721 [1], 6.64 µM. The inhibition at 25 µM in the assay with SMMC-7721 [2] was 80%.
For the compound `CCc1nn(C)c(CO/N=C/c2c(C)nn(C)c2Oc2ccc(Br)cc2)c1Cl`, the inhibition at 25 µM with SMMC-7721 [2] is under 80%.
Turning to `Cc1ccc(Oc2c(/C=N\OCc3c(Cl)c(-c4ccc(Cl)cc4)nn3C)c(C)nn2C)cc1`, the half-maximal inhibitory concentration (IC50) with HCT-116 amounted to 2.85 µM; in the assay with SGC-7901, 3.73 µM; in the assay on SMMC-7721 [1] it was 5.84 µM. Also, the inhibition at 25 µM with SMMC-7721 [2] came to 80%.
On to `Cc1nn(C)c(Oc2ccc(OC(F)(F)F)cc2)c1/C=N\OCc1c(Cl)c(-c2ccc(Cl)cc2)nn1C`, for which the values for the IC50 in the assay with HCT-116, in the assay with SGC-7901 and in the assay with SMMC-7721 [1] were 3.02 µM, 3.22 µM and 8.67 µM, respectively. For the same compound, the inhibition at 25 µM with SMMC-7721 [2] was 80%.
Turning to `CCc1nn(C)c(CO/N=C/c2c(C)nn(C)c2Oc2ccccc2F)c1Cl`, in the assay on SMMC-7721 [2], the inhibition at 25 µM is under 80%.
Same read-out and setting: the value for `CCc1nn(C)c(CO/N=C/c2c(C)nn(C)c2Oc2ccc(F)cc2)c1Cl` was under 80%; that for `CCc1nn(C)c(CO/N=C/c2c(C)nn(C)c2Oc2ccc(C)cc2)c1Cl` was under 80%; that for `CCc1nn(C)c(CO/N=C/c2c(C)nn(C)c2Oc2cccc(C)c2)c1Cl` was under 80%.
Same read-out and setting: the value for `CCc1nn(C)c(CO/N=C/c2c(C)nn(C)c2Oc2ccccc2C)c1Cl` was under 80%.
As for `Cc1nn(C)c(Oc2ccc(Br)cc2)c1/C=N\OCc1c(Cl)c(-c2ccc(Cl)cc2)nn1C`, the results for the IC50 in the assay with HCT-116, with SGC-7901 and in the assay on SMMC-7721 [1] were 5.91 µM, 5.96 µM and 7.13 µM, respectively. Further, the inhibition at 25 µM with SMMC-7721 [2] amounted to 80%.
With `Cc1nn(C)c(Oc2ccc(Cl)cc2)c1/C=N\OCc1c(Cl)c(-c2ccc(Cl)cc2)nn1C`, the IC50 in the assay on HCT-116 came to 4.67 µM; with SGC-7901, 7.51 µM; with SMMC-7721 [1], 6.82 µM. Also, the inhibition at 25 µM in the assay with SMMC-7721 [2] is 80%.
For the compound `CCc1nn(C)c(CO/N=C/c2c(C)nn(C)c2Oc2ccc(Cl)cc2)c1Cl`, in the assay with SMMC-7721 [2], the inhibition at 25 µM was under 80%.
On to `CCc1nn(C)c(CO/N=C\c2c(C)nn(C)c2Oc2ccccc2OC(F)(F)F)c1Cl`, for which, in the assay with SMMC-7721 [2], the inhibition at 25 µM is under 80%.
For the compound `CCc1nn(C)c(CO/N=C/c2c(C)nn(C)c2Oc2ccc(I)cc2)c1Cl`, the inhibition at 25 µM in the assay with SMMC-7721 [2] was under 80%.
Take `Cc1ccc(Oc2c(/C=N\OCc3c(Cl)c(-c4ccc(F)cc4)nn3C)c(C)nn2C)cc1`: the results for the IC50 with HCT-116, with SGC-7901 and with SMMC-7721 [1] were 2.91 µM, 4.62 µM and 5.23 µM, respectively. Besides, the inhibition at 25 µM in the assay with SMMC-7721 [2] amounted to 80%.
`O=c1[nH]cc(F)c(=O)[nH]1` [FLUOROURACIL]: the IC50 with HCT-116 is 29.5 µM; in the assay on SGC-7901, 34.4 µM; with SMMC-7721 [1], 37.8 µM.
For the compound `COc1cccc2c1C(=O)c1c(O)c3c(c(O)c1C2=O)C[C@@](O)(C(=O)CO)C[C@@H]3O[C@H]1C[C@H](N)[C@H](O)[C@H](C)O1.Cl` [DOXORUBICIN HYDROCHLORIDE], the outcome with SMMC-7721 [3] was Active. Besides, the IC50 in the assay with HCT-116 came to 2.31 µM; with SGC-7901 it was 4.12 µM; in the assay on SMMC-7721 [1], 2.67 µM. Also, the inhibition at 25 µM in the assay with SMMC-7721 [2] was 80%. The Activity in the assay with SMMC-7721 [4] came to 47.5%.
With `Cc1nn(C)c(Oc2ccc(F)cc2)c1/C=N\OCc1c(Cl)c(-c2ccc(Cl)cc2)nn1C`, the IC50 with HCT-116 amounted to 7.25 µM; in the assay with SGC-7901, 4.43 µM; in the assay on SMMC-7721 [1], 3.23 µM. Also, the inhibition at 25 µM with SMMC-7721 [2] is 80%.
Consider `CCc1nn(C)c(CO/N=C/c2c(C)nn(C)c2Oc2ccccc2Cl)c1Cl`, for which the inhibition at 25 µM in the assay with SMMC-7721 [2] is under 80%.
Still for that read-out and setting: the value for `CCc1nn(C)c(CO/N=C\c2c(C)nn(C)c2Oc2ccc(OC(F)(F)F)cc2)c1Cl` was under 80%.
As for `COc1ccc(Oc2c(/C=N\OCc3c(Cl)c(-c4ccc(F)cc4)nn3C)c(C)nn2C)cc1`, the figures for the IC50 in the assay on HCT-116, in the assay with SGC-7901 and in the assay on SMMC-7721 [1] were 1.18 µM, 2.84 µM and 2.05 µM, respectively. The inhibition at 25 µM in the assay on SMMC-7721 [2] was 80%.
Regarding `CCc1nn(C)c(CO/N=C/c2c(C)nn(C)c2Oc2cccc(Cl)c2)c1Cl`, the inhibition at 25 µM with SMMC-7721 [2] is under 80%.
Same read-out and setting: the value for `CCc1nn(C)c(CO/N=C/c2c(C)nn(C)c2Oc2ccccc2OC)c1Cl` was under 80%.
The same measure, in the same setting: the value for `CCc1nn(C)c(CO/N=C\c2c(C)nn(C)c2Oc2ccc(OC)cc2)c1Cl` was under 80%.
As to `Cc1nn(C)c(Oc2ccc(Cl)cc2)c1/C=N\OCc1c(Cl)c(-c2ccc(F)cc2)nn1C`, the IC50 was found to be 6.03 µM with HCT-116, 8.11 µM with SGC-7901 and 7.97 µM in the assay with SMMC-7721 [1]. The inhibition at 25 µM in the assay on SMMC-7721 [2] was 80%.
Taken in the same sequence, the figures for `Cc1nn(C)c(Oc2ccc(OC(F)(F)F)cc2)c1/C=N\OCc1c(Cl)c(-c2ccc(F)cc2)nn1C` were 2.31 µM, 2.97 µM, 5.21 µM and 80%.

For orientation: IC50 means the concentration at which inhibition is half-maximal. The low end stands for greater potency in that assay, the high end for weaker potency in that assay. As usually defined, the inhibition is the share of the control response that was lost under treatment.
